Measured values gathered from unrelated publications.
Protocols differ between the studies behind these lines.
Cell line: HCT-116
Effect on: cell growth or viability

`COc1cc(CNC(=O)CCCC/C=C/C(C)C)ccc1O` gave an inhibition of 0% (SRB; 10 µM).
`COc1ccc(NCC(=O)Nc2c(C#N)sc(Nc3ccccc3)c2C(=O)Nc2ccc(OC)cc2)cc1` gave a viability of 70.2% (SRB; 1 µM, 48 h).
`COc1cc2c(OC)nc3c4cc5c(cc4cc(OCCCN(C)C)c3c2cc1OC)OCO5` has a GI50 of 15 µM (MTT; 72 h).
The inhibition of `COc1ccc(C(=O)/C=C/c2ccccc2Br)cc1S(N)(=O)=O` is reported as 197% (SRB; 10 µM).
`COc1cc2c(OC)nc3c4cc5c(cc4cc(OCCCN4CCCC4)c3c2cc1OC)OCO5` gave a GI50 of 2.4 µM (MTT; 72 h).
`COc1cc(/C=N/n2c(C)nc3ccc(C)cc3c2=O)ccc1OCc1ccccc1` has a viability of 74.5% (LDH; 200 µg/mL, 24 h).
For `COc1ccc(NC(=O)c2c(Nc3ccccc3)sc(C#N)c2NC(=O)CNc2ccc(O)cc2)cc1`, the viability was 93.1% (SRB; 10 nM, 48 h).
With `COc1ccccc1/C=C/C(=O)c1ccc(OC)c(S(N)(=O)=O)c1` the inhibition was 95% (SRB; 10 µM).
The GI50 of `COc1cccc(Oc2ccccc2NC(=O)CNC(=O)c2cccc3ccccc23)c1` is reported as 0.0955 µM (SRB; 48 h).
The viability of `COc1ccc(NC(=O)c2c(Nc3ccccc3)sc(C#N)c2NC(=O)CNc2ccc(OC)c(OC)c2)cc1` is reported as 76% (SRB; 0.1 µM, 48 h).
`CCN(CC)CCCOc1cc2cc3c(cc2c2nc(OC)c4cc(OC)c(OC)cc4c12)OCO3` gave a GI50 of 13 µM (MTT; 72 h).
`CNS(=O)(=O)Nc1nccc(Cc2c(C)c3ccc(Oc4ncccn4)cc3oc2=O)c1F` gave a GI50 of 3.23 µM (CCK-8).
For `COc1ccc(C(=O)/C=C/c2ccc3ccccc3c2)cc1S(N)(=O)=O`, the GI50 was 1.9 µM (SRB; 48 h).
The viability of `COc1ccc2cc(/C=N/n3c(C)nc4ccc(Br)cc4c3=O)ccc2c1` is reported as 57% (LDH; 200 µg/mL, 24 h).
`COc1ccc(NC(=O)c2c(Nc3ccccc3)sc(C(=O)NN=Cc3cc(OC)c(OC)c(OC)c3)c2NC(C)=O)cc1` has a viability of 86.1% (SRB; 0.1 µM, 48 h).
With `Cc1nc2ccc(Cl)cc2c(=O)n1NC(=O)CCl` the viability was 89% (LDH; 200 µg/mL, 24 h).
`COc1ccc(NC(=O)c2c(Nc3ccccc3)sc(C#N)c2NC(=O)CNc2ccc([N+](=O)[O-])cc2)cc1` gave a viability of 83.9% (SRB; 0.1 µM, 48 h).
`COc1ccc(C(=O)/C=C/c2ccc(Cl)c(Cl)c2)cc1S(N)(=O)=O` has an inhibition of 196% (SRB; 10 µM).
For `COc1cc2c(OC)nc3c4cc5c(cc4cc(OCCN(C)C)c3c2cc1OC)OCO5`, the GI50 was > 100 µM (MTT; 72 h).
With `COc1ccc(C(=O)/C=C/c2cccnc2)cc1S(N)(=O)=O` the GI50 was 3.2 µM (SRB; 48 h).
With `COc1ccc(NC(=O)c2c(Nc3ccccc3)sc(C#N)c2NC(=O)CNc2ccc(Cl)cc2)cc1` the viability was 72% (SRB; 0.1 µM, 48 h).
`COc1ccc(C(=O)/C=C/c2cccc3ccccc23)cc1S(N)(=O)=O` has a GI50 of 1.3 µM (SRB; 48 h).
The viability of `COc1ccc(NC(=O)c2c(Nc3ccccc3)sc(C(=O)NN=Cc3ccc(Cl)cc3)c2NC(C)=O)cc1` is reported as 74.2% (SRB; 1 µM, 48 h).
`COc1ccc(C(=O)/C=C/c2cccc(Br)c2)cc1S(N)(=O)=O` has an inhibition of 199% (SRB; 10 µM).
`S=C([S][Au-][P+](CCCCCC[P+]([Au-][S]C(=S)n1cccn1)(c1ccccc1)c1ccccc1)(c1ccccc1)c1ccccc1)n1cccn1` gave a GI50 of 0.42 µM.
The viability of `COc1cc(/C=N/n2c(C)nc3ccc(C)cc3c2=O)cc([N+](=O)[O-])c1O` is reported as 90% (LDH; 200 µg/mL, 24 h).
For `COc1ccc(C(=O)/C=C/c2cccc(Cl)c2Cl)cc1S(N)(=O)=O`, the GI50 was 1.3 µM (SRB; 48 h).
